pEC50, pIC50: −log10 of the molar value. ≈ marks a conversion by molar mass, not a printed value.
Assays:
[1] = tested on: Hepatitis C virus; assay: Antiviral activity against Hepatitis C virus genotype 1b expressing NS4B H94N mutant infected in human HuH7 cells after 48 hrs by luciferase reporter gene assay; type: functional, organism-based, Hepacivirus hominis; settings: Huh-7, 48 h
[2] = Clearance in beagle dog at 1 mg/kg, iv by LC/MS/MS analysis; type: ADME, organism-based, Canis lupus familiaris; parameters: dose 1 mg/kg, route intravenous; settings: in vivo
Procedure, shortened: (§1)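 Intravenous dose of 1 mg/kg in DMSO/20% HP-β-CD (10:90) (n = 4). Clearance, Vdss and t1/2 were derived from the plasma concentration–time profiles.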

[3] = Half life in beagle dog at 1 mg/kg, iv by LC/MS/MS analysis; type: ADME, organism-based, Canis lupus familiaris; parameters: dose 1 mg/kg, route intravenous; settings: in vivo; procedure, shortened: as §1
[4] = Lipophilicity, log D of the compound by chromatographic analysis; type: physicochemical
Procedure, shortened: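 Lipophilicity was measured chromatographically and reported as ChromLogD; ≥6 replicates.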

[5] = Volume of distribution at steady state in CD-1 mouse at 1 mg/kg, iv by LC/MS/MS analysis; type: ADME, organism-based; parameters: dose 1 mg/kg, route intravenous; settings: in vivo, read-out: Vdss; procedure, shortened: as §1
[6] = molecular target: Cytochrome P450 2C9 (Homo sapiens, UniProt P11712); assay: Inhibition of CYP2C9 in human liver microsomes after 10 mins by LC/MS/MS analysis; type: ADME
Chain of Cytochrome P450 2C9 (P11712 whole entry): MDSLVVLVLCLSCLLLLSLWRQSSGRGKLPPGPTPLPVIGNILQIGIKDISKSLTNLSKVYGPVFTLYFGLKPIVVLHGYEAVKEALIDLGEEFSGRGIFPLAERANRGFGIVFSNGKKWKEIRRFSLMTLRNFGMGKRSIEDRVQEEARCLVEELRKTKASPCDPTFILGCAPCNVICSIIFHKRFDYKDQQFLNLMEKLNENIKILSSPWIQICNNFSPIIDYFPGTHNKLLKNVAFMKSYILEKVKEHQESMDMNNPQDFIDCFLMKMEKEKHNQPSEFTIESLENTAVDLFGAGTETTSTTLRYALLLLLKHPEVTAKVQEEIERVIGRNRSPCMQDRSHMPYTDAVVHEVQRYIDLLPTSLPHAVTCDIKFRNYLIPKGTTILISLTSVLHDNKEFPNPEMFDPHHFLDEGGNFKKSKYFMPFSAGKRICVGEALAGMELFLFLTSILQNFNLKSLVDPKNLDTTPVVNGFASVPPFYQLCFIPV
Procedure, shortened: (§2)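 Cytochrome P450 isozymes 3A4, 1A2, 2C9, 2C19 and 2D6 were tested for inhibition up to 20 μM, with IC50 reported.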

[7] = tested on: Liver microsome; assay: Drug metabolism in human liver microsomes assessed as generation of reactive metabolites at 10 uM after 30 mins by glutathione-trapping assay; type: ADME; settings: 0.5 h
Procedure, shortened: (§3)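 Rat and human liver microsomes were incubated with compound, and a glutathione-trapping assay was used to detect reactive metabolites.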

[8] = Displacement of [3H]-3-(1-(3-chloro-6-isopropyl-8-(trifluoromethyl)imidazo[1,2-a]pyridine-2-carbonyl)piperidin-4-yl)oxazolidin-2-one from HCV genotype 1b C-terminal His-tagged NS4B (1 to 261 aa) expressed in baculovirus infected SF9 cells after overnight incubation; parameters: species or system Hepatitis C virus subtype 1b
[9] = Clearance in CD-1 mouse at 1 mg/kg, iv by LC/MS/MS analysis; type: ADME, organism-based; parameters: dose 1 mg/kg, route intravenous; settings: in vivo; procedure, shortened: as §1
[10] = tested on: Liver microsome; assay: Drug metabolism in rat liver microsomes assessed as generation of reactive metabolites at 10 uM after 30 mins by glutathione-trapping assay; type: ADME; settings: 0.5 h; procedure, shortened: as §3
[11] = AUC (0 to infinity) in cynomolgus monkey at 5 mg/kg, po by LC/MS/MS analysis; type: ADME, organism-based, Macaca fascicularis; parameters: time infinity, dose 5 mg/kg, route oral; settings: plasma
Procedure, shortened: (§4)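 Oral dose of 5 mg/kg in DMSO/20% HP-β-CD (10:90), with a matching iv group for bioavailability. Plasma concentration–time profiles gave AUC0−∞ and F.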

[12] = Clearance in CD rat at 1 mg/kg, iv by LC/MS/MS analysis; type: ADME, organism-based; parameters: dose 1 mg/kg, route intravenous; settings: in vivo; procedure, shortened: as §1
[13] = Volume of distribution at steady state in beagle dog at 1 mg/kg, iv by LC/MS/MS analysis; type: ADME, organism-based, Canis lupus familiaris; parameters: dose 1 mg/kg, route intravenous; settings: in vivo, read-out: Vdss; procedure, shortened: as §1
[14] = tested on: Hepatitis C virus; assay: Antiviral activity against Hepatitis C virus genotype 1a infected in human HuH7 cells after 48 hrs by luciferase reporter gene assay; type: functional, organism-based, Hepacivirus hominis; settings: subtype 1a, Huh-7, 48 h
[15] = Half life in CD rat at 1 mg/kg, iv by LC/MS/MS analysis; type: ADME, organism-based; parameters: dose 1 mg/kg, route intravenous; settings: in vivo; procedure, shortened: as §1
[16] = Clearance in cynomolgus monkey at 1 mg/kg, iv by LC/MS/MS analysis; type: ADME, organism-based, Macaca fascicularis; parameters: dose 1 mg/kg, route intravenous; settings: in vivo; procedure, shortened: as §1
[17] = Oral bioavailability in cynomolgus monkey at 5 mg/kg by LC/MS/MS analysis; type: ADME, organism-based, Macaca fascicularis; settings: in vivo; procedure, shortened: as §4
[18] = molecular target: Cytochrome P450 2C19 (Homo sapiens, UniProt P33261); assay: Inhibition of CYP2C19 in human liver microsomes after 10 mins by LC/MS/MS analysis; type: ADME; procedure, shortened: as §2
Chain of Cytochrome P450 2C19 (P33261 whole entry): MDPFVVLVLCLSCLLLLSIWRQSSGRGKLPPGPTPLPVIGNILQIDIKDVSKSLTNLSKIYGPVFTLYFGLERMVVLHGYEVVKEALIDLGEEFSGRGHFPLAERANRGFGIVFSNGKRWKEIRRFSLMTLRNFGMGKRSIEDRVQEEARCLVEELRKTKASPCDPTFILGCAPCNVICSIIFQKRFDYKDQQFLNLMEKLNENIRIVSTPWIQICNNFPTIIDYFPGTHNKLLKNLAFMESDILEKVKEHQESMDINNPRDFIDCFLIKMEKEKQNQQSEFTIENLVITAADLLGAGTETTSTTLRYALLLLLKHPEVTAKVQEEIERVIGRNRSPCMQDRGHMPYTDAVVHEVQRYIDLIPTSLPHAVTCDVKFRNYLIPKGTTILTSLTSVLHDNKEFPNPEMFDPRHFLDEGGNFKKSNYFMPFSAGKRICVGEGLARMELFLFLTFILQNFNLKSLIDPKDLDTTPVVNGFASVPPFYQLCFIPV

[19] = Oral bioavailability in CD-1 mouse at 5 mg/kg by LC/MS/MS analysis; type: ADME, organism-based; settings: in vivo; procedure, shortened: as §4
[20] = Half life in CD-1 mouse at 1 mg/kg, iv by LC/MS/MS analysis; type: ADME, organism-based; parameters: dose 1 mg/kg, route intravenous; settings: in vivo; procedure, shortened: as §1
[21] = Plasma protein binding in CD-1 mouse at 5 uM after 4 hrs by rapid equilibrium dialysis method; type: ADME, cell-free; settings: read-out: PPB (converted)
[22] = Plasma protein binding in human at 5 uM after 4 hrs by rapid equilibrium dialysis method; type: ADME, cell-free; settings: read-out: PPB (converted)
[23] = molecular target: T1, Cytochrome P450 1A2 (Homo sapiens, UniProt P05177); assay: Inhibition of CYP1A2 in human liver microsomes after 10 mins by LC/MS/MS analysis; type: ADME; procedure, shortened: as §2
T1 sequence (P05177 whole entry): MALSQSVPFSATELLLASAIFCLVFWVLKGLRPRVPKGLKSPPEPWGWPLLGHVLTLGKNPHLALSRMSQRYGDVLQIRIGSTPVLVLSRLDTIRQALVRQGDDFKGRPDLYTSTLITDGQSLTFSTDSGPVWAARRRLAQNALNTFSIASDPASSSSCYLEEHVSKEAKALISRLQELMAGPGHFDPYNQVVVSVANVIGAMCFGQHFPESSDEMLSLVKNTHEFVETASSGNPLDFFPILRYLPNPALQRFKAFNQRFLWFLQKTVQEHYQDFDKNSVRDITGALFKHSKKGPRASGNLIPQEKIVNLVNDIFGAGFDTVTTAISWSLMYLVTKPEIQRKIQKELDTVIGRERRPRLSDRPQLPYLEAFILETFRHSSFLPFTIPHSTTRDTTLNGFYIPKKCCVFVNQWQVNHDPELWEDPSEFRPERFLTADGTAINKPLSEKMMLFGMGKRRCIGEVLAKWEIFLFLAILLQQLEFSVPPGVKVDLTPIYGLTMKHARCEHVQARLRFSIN

[24] = AUC (0 to infinity) in beagle dog at 5 mg/kg, po by LC/MS/MS analysis; type: ADME, organism-based, Canis lupus familiaris; parameters: time infinity, dose 5 mg/kg, route oral; settings: plasma; procedure, shortened: as §4
[25] = AUC (0 to infinity) in CD-1 mouse at 5 mg/kg, po by LC/MS/MS analysis; type: ADME, organism-based; parameters: time infinity, dose 5 mg/kg, route oral; settings: plasma; procedure, shortened: as §4
[26] = Volume of distribution at steady state in cynomolgus monkey at 1 mg/kg, iv by LC/MS/MS analysis; type: ADME, organism-based, Macaca fascicularis; parameters: dose 1 mg/kg, route intravenous; settings: in vivo, read-out: Vdss; procedure, shortened: as §1
[27] = Plasma protein binding in cynomolgus monkey at 5 uM after 4 hrs by rapid equilibrium dialysis method; type: ADME, cell-free, Macaca fascicularis; settings: read-out: PPB (converted)
[28] = molecular target: Cytochrome P450 2D6 (Homo sapiens, UniProt P10635); assay: Inhibition of CYP2D6 in human liver microsomes after 10 mins by LC/MS/MS analysis; type: ADME; procedure, shortened: as §2
Chain of Cytochrome P450 2D6 (P10635 whole entry): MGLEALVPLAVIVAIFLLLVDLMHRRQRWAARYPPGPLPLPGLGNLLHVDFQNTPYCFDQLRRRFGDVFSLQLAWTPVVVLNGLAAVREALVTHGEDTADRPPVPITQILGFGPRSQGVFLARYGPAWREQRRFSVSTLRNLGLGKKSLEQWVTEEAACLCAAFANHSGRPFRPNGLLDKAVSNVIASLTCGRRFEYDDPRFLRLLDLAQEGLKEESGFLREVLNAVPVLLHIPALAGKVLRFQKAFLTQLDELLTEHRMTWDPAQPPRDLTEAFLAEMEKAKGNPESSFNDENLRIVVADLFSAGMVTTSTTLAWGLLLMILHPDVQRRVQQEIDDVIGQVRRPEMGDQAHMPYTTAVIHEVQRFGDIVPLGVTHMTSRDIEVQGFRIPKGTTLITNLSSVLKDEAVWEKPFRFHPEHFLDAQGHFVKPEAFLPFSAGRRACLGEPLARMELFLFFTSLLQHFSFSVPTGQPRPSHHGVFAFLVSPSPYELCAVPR

[29] = tested on: Hepatitis C virus; assay: Antiviral activity against Hepatitis C virus genotype 1b expressing NS4B V105M mutant infected in human HuH7 cells after 48 hrs by luciferase reporter gene assay; type: functional, organism-based, Hepacivirus hominis; settings: Huh-7, 48 h
[30] = Volume of distribution at steady state in CD rat at 1 mg/kg, iv by LC/MS/MS analysis; type: ADME, organism-based; parameters: dose 1 mg/kg, route intravenous; settings: in vivo, read-out: Vdss; procedure, shortened: as §1
[31] = molecular target: Cytochrome P450 3A4 (Homo sapiens, UniProt P08684); assay: Inhibition of CYP3A4 in human liver microsomes after 7 mins by LC/MS/MS analysis; type: ADME; procedure, shortened: as §2
Chain of Cytochrome P450 3A4 (P08684 whole entry): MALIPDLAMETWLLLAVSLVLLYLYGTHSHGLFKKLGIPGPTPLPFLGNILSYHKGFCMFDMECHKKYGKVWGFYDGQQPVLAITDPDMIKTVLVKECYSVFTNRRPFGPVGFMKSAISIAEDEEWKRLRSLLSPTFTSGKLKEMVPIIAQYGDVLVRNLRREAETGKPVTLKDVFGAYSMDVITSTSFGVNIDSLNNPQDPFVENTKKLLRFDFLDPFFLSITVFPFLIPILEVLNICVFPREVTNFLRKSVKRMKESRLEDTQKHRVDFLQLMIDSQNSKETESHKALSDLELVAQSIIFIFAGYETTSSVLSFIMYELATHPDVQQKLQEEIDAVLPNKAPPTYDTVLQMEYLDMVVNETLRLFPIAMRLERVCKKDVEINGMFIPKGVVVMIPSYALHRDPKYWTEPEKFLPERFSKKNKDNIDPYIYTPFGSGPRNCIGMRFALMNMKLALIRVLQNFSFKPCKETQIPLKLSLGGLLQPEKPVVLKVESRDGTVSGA

[32] = AUC (0 to infinity) in CD rat at 5 mg/kg, po by LC/MS/MS analysis; type: ADME, organism-based; parameters: time infinity, dose 5 mg/kg, route oral; settings: plasma; procedure, shortened: as §4
[33] = Plasma protein binding in CD rat at 5 uM after 4 hrs by rapid equilibrium dialysis method; type: ADME, cell-free; settings: read-out: PPB (converted)
[34] = Half life in cynomolgus monkey at 1 mg/kg, iv by LC/MS/MS analysis; type: ADME, organism-based, Macaca fascicularis; parameters: dose 1 mg/kg, route intravenous; settings: in vivo; procedure, shortened: as §1
[35] = Plasma protein binding in beagle dog at 5 uM after 4 hrs by rapid equilibrium dialysis method; type: ADME, cell-free, Canis lupus familiaris; settings: read-out: PPB (converted)
[36] = tested on: Hepatitis C virus; assay: Antiviral activity against Hepatitis C virus genotype 1b infected in human HuH7 cells after 48 hrs by luciferase reporter gene assay; type: functional, organism-based, Hepacivirus hominis; settings: Huh-7, 48 h
[37] = Oral bioavailability in CD rat at 5 mg/kg by LC/MS/MS analysis; type: ADME, organism-based; settings: in vivo; procedure, shortened: as §4
[38] = Oral bioavailability in beagle dog at 5 mg/kg by LC/MS/MS analysis; type: ADME, organism-based, Canis lupus familiaris; settings: in vivo; procedure, shortened: as §4
[39] = Aqueous solubility in fasted state simulated intestinal fluid at pH 6.5 by LC/UV analysis; type: physicochemical
[40] = tested on: Hepatocyte; assay: Drug metabolism in rat hepatocytes assessed as oxidation of the terminal bicyclohexane substituent at 10 uM by LC/MS/MS analysis; type: ADME, cell-based
[41] = tested on: Hepatocyte; assay: Drug metabolism in human hepatocytes assessed as oxidation of the terminal bicyclohexane substituent at 10 uM by LC/MS/MS analysis; type: ADME, cell-based

O=C(c1nn2c(C(F)(F)F)cc(C3CC3)cc2c1Cl)N1CCN([C@H]2C[C@@H]3C[C@@H]3[C@@H]2O)C(=O)C1
pEC50 [1]: 8.30 | clearance [2]: 6 mL/min/kg | half-life [3]: 2 h | chromatographic logD [4]: 4.6 | Vd [5]: 0.6 L/kg | pIC50 [6]: < 4.70 | Stability [7]: Stable | pIC50 [8]: 8.10 | clearance [9]: 19 mL/min/kg | Stability [10]: Stable | AUC(0-inf) [11]: 25000 ng·h/mL | clearance [12]: 25 mL/min/kg | Vd [13]: 0.7 L/kg | pEC50 [14]: 9.22 | half-life [15]: 2 h | clearance [16]: 3 mL/min/kg | bioavailability [17]: 97% | pIC50 [18]: < 4.70 | bioavailability [19]: 12% | half-life [20]: 0.4 h | fraction unbound at 4 h, 5 µM [21]: 0.03 | fraction unbound at 4 h, 5 µM [22]: 0.06 | pIC50 [23]: < 4.70 | AUC(0-inf) [24]: 25000 ng·h/mL | AUC(0-inf) [25]: 1000 ng·h/mL | Vd [26]: 0.7 L/kg | fraction unbound at 4 h, 5 µM [27]: 0.09 | pIC50 [28]: < 4.70 | pEC50 [29]: 7.42 | Vd [30]: 2 L/kg | pIC50 [31]: < 4.70 | AUC(0-inf) [32]: 3100 ng·h/mL | fraction unbound at 4 h, 5 µM [33]: 0.04 | half-life [34]: 4 h | fraction unbound at 4 h, 5 µM [35]: 0.07 | pEC50 [36]: 9.52 | bioavailability [37]: 92% | bioavailability [38]: > 100% | solubility [39]: 310 µg/mL (≈ 642 µM)

O=C(c1nn2c(C(F)(F)F)cc(C3CC3)cc2c1Cl)N1CCN([C@@H]2C[C@H]3C[C@H]3C2)C(=O)C1
pEC50 [1]: 9.15 | chromatographic logD [4]: 6.4 | pIC50 [8]: 8.40 | clearance [12]: 70 mL/min/kg | pEC50 [14]: 10.00 | Stability [40]: Unstable | pEC50 [29]: 8.70 | Stability [41]: Unstable | pEC50 [36]: 10.22

From ChEMBL document CHEMBL3124867, “Hepatitis C replication inhibitors that target the viral NS4B protein” (J Med Chem, 2014)
